Experimental data as given in ChEMBL document CHEMBL4425104, “Structure-Based Design of Potent Nicotinamide Phosphoribosyltransferase Inhibitors with Promising in Vitro and in Vivo Antitumor Activities” (J Med Chem, 2016).

Tests used:
[1] = biological target: T1, Nicotinamide phosphoribosyltransferase (Homo sapiens, UniProt P43490); test: Inhibition of recombinant NAMPT (unknown origin) using nicotinamide as substrate measured every 5 mins for 30 mins in presence of recombinant NMNAT1
HeLa = test: Cytotoxicity against human HeLa cells assessed as cell growth inhibition after 72 hrs by CCK-8 assay; format: functional
Outline: (§1)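 HeLa, MCF7, H1975, U937 and MDA-MB-231 kept in RPMI or DMEM with 10% FBS and 1% pen/strep at 37 °C, 5% CO2. Seeded at 400-800 cells/well in 384-well format, exposed to a concentration series or solvent control for 72 h. CCK-8 added, absorbance read at 450 nm, IC50 fitted from dose-response curves.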

MCF7 = test: Cytotoxicity against human MCF7 cells assessed as cell growth inhibition after 72 hrs by CCK-8 assay; format: functional; details: MCF7, 72 h; outline: as §1
NCI-H1975 = test: Cytotoxicity against human NCI-H1975 cells assessed as cell growth inhibition after 72 hrs by CCK-8 assay; format: functional; details: NCI-H1975, 72 h; outline: as §1
U-937 = test: Cytotoxicity against human U937 cells assessed as cell growth inhibition after 72 hrs by CCK-8 assay; format: functional; details: U-937, 72 h; outline: as §1
MDA-MB-231 [2] = test: Cytotoxicity against human MDA-MB-231 cells assessed as cell growth inhibition after 72 hrs by CCK-8 assay; format: functional; details: MDA-MB-231, 72 h; outline: as §1
[3] = biological target: T1, Nicotinamide phosphoribosyltransferase; test: Inhibition of NAMPT in human MCF7 cells assessed as decrease in NAD production after 24 hrs by NAD/NADH Glo assay; format: cell-based
Outline: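 MCF-7 cells serum-starved over 12 h, then treated with compound or vehicle for 24 h. Washed in ice-cold PBS, lysed in 1% DTAB in 0.2 N NaOH diluted 1:1 with PBS, frozen at -80 °C.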

[4] = Cmax in Sprague-Dawley rat at 5 mg/kg, iv measured up to 24 hrs by LC-MS analysis; format: ADME, organism-based; design: dose 5 mg/kg, route intravenous; details: in vivo
[5] = Cmax in Sprague-Dawley rat at 25 mg/kg, po measured up to 24 hrs by LC-MS analysis; format: ADME, organism-based; design: dose 25 mg/kg, route oral; details: in vivo
[6] = Tmax in Sprague-Dawley rat at 5 mg/kg, iv by LC-MS analysis; format: ADME, organism-based; details: in vivo
[7] = Tmax in Sprague-Dawley rat at 25 mg/kg, po by LC-MS analysis; format: ADME, organism-based; details: in vivo
[8] = AUC (0 to infinity) in Sprague-Dawley rat at 5 mg/kg, iv measured up to 24 hrs by LC-MS analysis; format: ADME, organism-based; design: dose 5 mg/kg, time infinity, route intravenous; details: in vivo
[9] = AUC (0 to infinity) in Sprague-Dawley rat at 25 mg/kg, po measured up to 24 hrs by LC-MS analysis; format: ADME, organism-based; design: dose 25 mg/kg, route oral, time infinity; details: in vivo
[10] = Half life in Sprague-Dawley rat at 5 mg/kg, iv by LC-MS analysis; format: ADME, organism-based; details: in vivo
[11] = Half life in Sprague-Dawley rat at 25 mg/kg, po by LC-MS analysis; format: ADME, organism-based; details: in vivo
[12] = Plasma clearance in Sprague-Dawley rat at 5 mg/kg, iv measured up to 24 hrs by LC-MS analysis; format: ADME, organism-based
[13] = Plasma clearance in Sprague-Dawley rat at 25 mg/kg, po measured up to 24 hrs by LC-MS analysis; format: ADME, organism-based
[14] = Oral bioavailability in Sprague-Dawley rat at 25 mg/kg measured up to 24 hrs by LC-MS analysis; format: ADME, organism-based; details: in vivo
MDA-MB-231 [15] = test: Antitumor activity against human MDA-MB-231 cells xenografted in nude SCID mouse assessed as tumor growth inhibition at 15 mg/kg, iv qd administered 4 days per week for 4 weeks; format: functional; details: MDA-MB-231, iv, read-out: TGI
Outline: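 Female SCID nude mice, 6 weeks old, given 1 × 10^6 MDA-MB-231 cells into the lower left mammary fat pad. At 100–300 mm3 tumours, randomised to groups of n = 5 and dosed i.v. at 15 mg/kg or vehicle 4 days a week. Volume = L × W²/2; TGI = [1 − (T − T0)/(C − C0)] × 100 from mean volumes; body weight followed.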

[16] = Toxicity in nude SCID mouse assessed as mortality at 15 mg/kg, iv qd administered 4 days per week for 4 weeks; format: organism-based; details: in vivo
Outline: (§2)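 Female SCID nude mice (6 weeks) bearing MDA-MB-231 orthotopic tumours (1 × 10^6 cells in lower left mammary fat pad). Randomised at tumour volume 100–300 mm3 into vehicle or treatment groups (n = 5). Dosing 15 mg/kg i.v., 4 days a week. Vehicle elsewhere given as 2% DMSO, 4% EtOH, 4% castor oil, 90% water. Body weight and mortality recorded during treatment.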

[17] = Toxicity in nude SCID mouse assessed as body weight loss at 15 mg/kg, iv qd administered 4 days per week for 4 weeks; format: organism-based; details: in vivo; outline: as §2
[18] = Ratio of Cmax in Sprague-Dawley rat to IC50 for NAMPT in human MCF7 cells; format: ADME, cell-based

T1 sequence (P43490 whole entry): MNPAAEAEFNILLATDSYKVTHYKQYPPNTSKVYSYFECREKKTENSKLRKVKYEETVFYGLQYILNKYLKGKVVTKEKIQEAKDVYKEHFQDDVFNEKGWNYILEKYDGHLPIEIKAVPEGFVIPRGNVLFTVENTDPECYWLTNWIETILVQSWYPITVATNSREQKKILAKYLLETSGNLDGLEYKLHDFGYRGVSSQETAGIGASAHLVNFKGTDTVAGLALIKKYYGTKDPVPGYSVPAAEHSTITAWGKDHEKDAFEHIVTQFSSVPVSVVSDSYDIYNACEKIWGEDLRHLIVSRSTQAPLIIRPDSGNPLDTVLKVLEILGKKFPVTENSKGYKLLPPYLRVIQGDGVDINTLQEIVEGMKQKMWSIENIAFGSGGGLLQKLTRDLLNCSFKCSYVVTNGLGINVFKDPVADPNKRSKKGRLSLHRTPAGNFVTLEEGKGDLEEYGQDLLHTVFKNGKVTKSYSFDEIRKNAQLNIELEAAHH

Row | SMILES | IC50 [1] | GI50 (HeLa) | GI50 (MCF7) | GI50 (NCI-H1975) | GI50 (U-937) | GI50 (MDA-MB-231 [2]) | also measured
1 | CCN(CCc1c[nH]c2ccccc12)Cc1ccc(CCCNC(=O)/C=C/c2cccnc2)cc1 | 873 nM | 200 nM | 41 nM | 314 nM | 48.3 nM | 76.4 nM | –
2 | CC(C)N(CCc1c[nH]c2ccccc12)Cc1ccc(CCCCCCCNC(=O)/C=C/c2cccnc2)cc1 | 52.7 nM | 2.64 nM | 0.74 nM | 4.2 nM | 0.75 nM | 0.84 nM | –
3 | O=C(/C=C/c1cccnc1)NCCCc1ccc(CN(CCc2c[nH]c3ccccc23)Cc2ccccc2)cc1 | 1000 nM | 379 nM | 101 nM | 514 nM | 85.2 nM | 269 nM | –
4 | CC(C)N(CCc1c[nH]c2ccccc12)Cc1ccc(CCCNC(=O)/C=C/c2cccnc2)cc1 | 702 nM | 90.7 nM | 22.4 nM | 79.7 nM | 24.2 nM | 30.5 nM | –
5 | CN(CCc1c[nH]c2ccccc12)Cc1ccc(CCCNC(=O)/C=C/c2cccnc2)cc1 | 780 nM | 250 nM | 75.4 nM | 224 nM | 69.1 nM | 84.7 nM | –
6 | CC(C)(C)OC(=O)N(CCc1c[nH]c2ccccc12)Cc1ccc(CCCNC(=O)/C=C/c2cccnc2)cc1 | 715 nM | 288 nM | 85.5 nM | 399 nM | 54.3 nM | 123 nM | –
7 | CCCN(CCc1c[nH]c2ccccc12)Cc1ccc(CCCNC(=O)/C=C/c2cccnc2)cc1 | 544 nM | 55.7 nM | 23.8 nM | 109 nM | 28.1 nM | 36 nM | –
8 | CC(C)N(CCc1c[nH]c2ccccc12)Cc1ccc(NCCCCCNC(=O)/C=C/c2cccnc2)cc1 | 25.3 nM | 0.5 nM | 0.13 nM | 1.61 nM | 0.25 nM | 0.15 nM | IC50 [3]: 0.155 nM; Cmax [4]: 3790 ng/mL; Cmax [5]: 108 ng/mL; Tmax [6]: 1.98 min; Tmax [7]: 2 h; AUC(0-inf) [8]: 1710 ng·h/mL; AUC(0-inf) [9]: 374 ng·h/mL; half-life [10]: 1.55 h; half-life [11]: 2.37 h; clearance [12]: 49 mL/min/kg; CL/F [13]: 1140 mL/min/kg; bioavailability [14]: 4.4%; inhibition in vivo at 15 mg/kg (MDA-MB-231 [15]): 73.8%; Activity [16]: Non-Toxic; Activity [17]: Non-Toxic; Ratio [18]: 500
9 | O=C(/C=C/c1cccnc1)NCCCc1ccc(CN(CCO)CCc2c[nH]c3ccccc23)cc1 | 181 nM | 69.4 nM | 18.1 nM | 107 nM | 18.3 nM | 31.4 nM | –
10 | CC(C)N(CCc1c[nH]c2ccccc12)Cc1ccc(CNC(=O)/C=C/c2cccnc2)cc1 | 213 nM | 173 nM | 75.1 nM | 335 nM | 77.9 nM | 134 nM | –
11 | O=C(/C=C/c1cccnc1)NCCCc1ccc(CNCCc2c[nH]c3ccccc23)cc1 | 1410 nM | 405 nM | 86.9 nM | 963 nM | 187 nM | 358 nM | –
12 | O=C(/C=C/c1cccnc1)NCCCCC1CCN(C(=O)c2ccccc2)CC1 [DAPORINAD] | – | 1.34 nM | 0.29 nM | 3.95 nM | 0.36 nM | 0.78 nM | –
13 | CC(=O)O[C@H]1C(=O)[C@@]2(C)[C@H]([C@H](OC(=O)c3ccccc3)[C@]3(O)C[C@H](OC(=O)[C@H](O)[C@@H](NC(=O)c4ccccc4)c4ccccc4)C(C)=C1C3(C)C)[C@]1(OC(C)=O)CO[C@@H]1C[C@@H]2O [PACLITAXEL] | – | 2.34 nM | 4.38 nM | 5.77 nM | 2.12 nM | 8.67 nM | –

More lines, main results first:

Row | IC50 [1] | SMILES | GI50 (HeLa) | GI50 (MCF7) | GI50 (NCI-H1975) | GI50 (U-937) | GI50 (MDA-MB-231 [2]) | also measured
14 | 82.5 nM | CC(C)N(Cc1ccccc1)Cc1ccc(CCCCCNC(=O)/C=C/c2cccnc2)cc1 | 40.1 nM | 6.37 nM | 49 nM | 11.1 nM | 12.6 nM | –
15 | 362 nM | CC(C)N(CCc1ccc(C(F)(F)F)cc1)Cc1ccc(CCCCCNC(=O)/C=C/c2cccnc2)cc1 | 8.98 nM | 1.6 nM | 9.54 nM | 1.57 nM | 2.4 nM | –
16 | 99.6 nM | Cc1ccc(CCN(Cc2ccc(CCCCCNC(=O)/C=C/c3cccnc3)cc2)C(C)C)cc1 | 26.6 nM | 5.53 nM | 39.2 nM | 8.73 nM | 7.19 nM | –
17 | 66.9 nM | CC(C)N(CCc1c[nH]c2ccccc12)Cc1ccc(CCCCCNC(=O)/C=C/c2cccnc2)cc1 | 3.23 nM | 0.63 nM | 4.2 nM | 0.61 nM | 0.89 nM | –
18 | 285 nM | CC(C)N(CCc1ccccc1)Cc1ccc(CCCCCNC(=O)/C=C/c2cccnc2)cc1 | 19.6 nM | 7.18 nM | 61.3 nM | 6.21 nM | 10.1 nM | –
19 | 381 nM | CC(C)N(CCc1cccc(C(F)(F)F)c1)Cc1ccc(CCCCCNC(=O)/C=C/c2cccnc2)cc1 | 15.2 nM | 2.41 nM | 26.2 nM | 5.1 nM | 6.92 nM | –
20 | 54.8 nM | COc1ccc(CCN(Cc2ccc(CCCCCNC(=O)/C=C/c3cccnc3)cc2)C(C)C)cc1 | 6.95 nM | 1.38 nM | 9.87 nM | 2.12 nM | 2.86 nM | –
21 | 149 nM | CC(C)N(CCc1ccc(F)cc1)Cc1ccc(CCCCCNC(=O)/C=C/c2cccnc2)cc1 | 20.9 nM | 7.37 nM | 34.1 nM | 7.67 nM | 13.6 nM | –
22 | 195 nM | CC(C)N(CCc1ccsc1)Cc1ccc(CCCCCNC(=O)/C=C/c2cccnc2)cc1 | 43.7 nM | 8.47 nM | 71.8 nM | 14.8 nM | 23.6 nM | –
23 | 120 nM | Cc1[nH]c2ccccc2c1CCN(Cc1ccc(CCCCCNC(=O)/C=C/c2cccnc2)cc1)C(C)C | 7.93 nM | 1.67 nM | 13.3 nM | 1.58 nM | 3.03 nM | –
